Assay results: PMC2213299 (The Journal of Experimental Medicine, 2004)
Where no end group is shown, it is not given here. The star is where a group is joined. αGalNAc = CC(=O)N[C@@H]1[C@@H](O)[C@@H](O)[C@@H](CO)O[C@@H]1*

These molecules were tested against K^b molecules (Mus musculus, UniProt P01901) (assay: not given).
Format: binding, murine
In short: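 Kb was affinity-purified from filtered Nonidet P-40 lysates of EL-4 cells. 5–10 nM Kb was incubated with a 125I-labelled known Kb-binding peptide plus test compound for 48 h in PBS with 0.05% Nonidet P-40 and protease inhibitors. Bound and free peptide were separated by gel filtration on TSK columns. IC50 is the amount inhibiting 50% of radioligand binding.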

Molecule | IC50 [µM]
AAAAAFAAL [AAAAAFAAL] | 0.61
AAAAFAAL [AAAAFAAL] | 0.075
AAIAAFAAL [AAIAAFAAL] | 0.09
AIAAAFAAL [AIAAAFAAL] | 0.24
AIIAAFAAL [AIIAAFAAL] | 0.01
GGGGFGGL [GGGGFGGL] | 53
SSSSFSSL [SSSSFSSL] | 0.509

What follows are molecules tested against K^b molecules (MHC class I H-2K^b) purified from EL-4 cells (mouse (endogenous in EL-4)) (assay: radioligand binding).

IC50 [µM] | Molecule
0.075 | AAAAFAAL
53 | GGGGFGGL
0.004 | AIIASFAAL (βGal-[1→3]-α-GalNAc-O-serine (TF antigen) at position 5) [AIIA(βGal-[1→3]-α-GalNAc-O-ser)FAAL]
0.01 | AIIAAFAAL
0.004 | AIIAS(αGalNAc)FAAL [AIIA(GalNac-O-ser)FAAL]
0.509 | SSSSFSSL
0.004 | AIIASFAAL
